Series [1] has as its target T1, Proto-oncogene tyrosine-protein kinase Src (Homo sapiens, UniProt P12931). The series is described as follows: Inhibition of GST-fussed c-SRC after 30 mins.
The test system of series [2] is MDA-MB-361. The series is described as follows: Cytotoxicity against c-SRC expressing human MDA-MB-361 cells assessed as inhibition of cell proliferation at 50 uM after 72 hrs relative to control. Format: functional. The settings on record: MDA-MB-361, 72 h. Summed up: (§1)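 Proliferation of SK-Ov-3, MDA-MB-361 and HT-29 cells was measured after 72 h exposure at 50 μM. Growth is expressed as a percentage of the DMSO vehicle control, set at 100%, with no compound. All experiments were run in triplicate.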

For series [3], the system named is HT-29. Description: Cellular uptake in c-SRC expressing human HT-29 cells. Format: ADME, cell-based.
The subject of series [4] is MDA-MB-361. Description: Cellular uptake in c-SRC expressing human MDA-MB-361 cells. The series is classed as ADME, cell-based.
Series [5] has as its system SK-OV-3. Description: Cellular uptake in c-SRC expressing human SKOV3 cells. Format: ADME, cell-based.
Series [6] concerns HT-29. Description: Cytotoxicity against c-SRC expressing human HT-29 cells assessed as inhibition of cell proliferation at 50 uM after 72 hrs relative to control. Format: functional. The settings on record: HT-29, 72 h. Summed up: as §1
The test system of series [7] is SK-OV-3. Description: Cytotoxicity against c-SRC expressing human SKOV3 cells assessed as inhibition of cell proliferation at 50 uM after 72 hrs relative to control. The series is classed as functional. To be noted: SK-OV-3, 72 h. Summed up: as §1
The target of series [8] is T1, Proto-oncogene tyrosine-protein kinase Src. Description: Inhibition of GST-fussed c-SRC up to 250 uM after 30 mins. In outline: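 Src kinase enzyme inhibition was assessed at concentrations up to 250 μM.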

SMILES strings stand for the structures. Where only a bound is given, the exact number is not on record here.

T1 sequence (P12931 2-536 limits assumed): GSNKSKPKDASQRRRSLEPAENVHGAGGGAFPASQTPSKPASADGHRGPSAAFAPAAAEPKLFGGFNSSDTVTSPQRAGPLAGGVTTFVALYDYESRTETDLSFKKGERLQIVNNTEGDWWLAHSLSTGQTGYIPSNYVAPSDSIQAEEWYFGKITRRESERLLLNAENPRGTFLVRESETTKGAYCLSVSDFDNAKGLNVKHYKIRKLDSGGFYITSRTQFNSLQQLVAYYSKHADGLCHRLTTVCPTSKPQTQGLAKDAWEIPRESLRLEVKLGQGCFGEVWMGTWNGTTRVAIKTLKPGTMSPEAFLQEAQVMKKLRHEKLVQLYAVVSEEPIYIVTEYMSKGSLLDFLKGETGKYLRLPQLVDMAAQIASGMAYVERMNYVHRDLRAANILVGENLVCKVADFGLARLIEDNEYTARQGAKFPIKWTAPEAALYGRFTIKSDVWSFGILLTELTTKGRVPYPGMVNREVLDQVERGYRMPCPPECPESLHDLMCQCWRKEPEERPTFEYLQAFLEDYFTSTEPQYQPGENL

As for `Nc1ncnc2c1c(-c1ccccc1)nn2Cc1cn(CC(=O)Nc2ccc(F)cc2)nn1`, in series [1], the IC50 – broadly, the concentration at which inhibition is half-maximal – turned out to be 16.4 µM.

The compound `Nc1ncnc2c1c(-c1ccccc1)nn2CCn1cc(-c2ccc(F)cc2)nn1` displayed an IC50 in series [1] of 29.6 µM. Further, in the series on MDA-MB-361 [2], the inhibition (in general, the percentage by which the read-out fell short of the control) at 50 µM was 49%.

In turn, `Nc1ncnc2c1c(-c1ccccc1)nn2Cc1cn(CC(=O)c2ccc(Cl)cc2)nn1` showed a 50% inhibitory concentration (IC50) in series [1] above 75 µM.

Compound `CCOC(=O)Cn1cc(Cn2nc(-c3ccccc3)c3c(N)ncnc32)nn1` gave an IC50 in series [1] of 12.7 µM.

For the compound `Nc1ncnc2c1c(-c1ccccc1)nn2Cc1cn(CC(=O)c2ccccc2)nn1`, the IC50 in series [1] was above 75 µM.

As for `CCCCCCc1cn(CCn2nc(-c3ccccc3)c3c(N)ncnc32)nn1`, the half-maximal inhibitory concentration (IC50) in series [1] was 5.6 µM. Moreover, the Drug uptake entry in the series on HT-29 [3], with MDA-MB-361 [4] and with SK-OV-3 [5] was “Active” throughout.

On to `Nc1ncnc2c1c(-c1ccccc1)nn2Cc1cn(CC(=O)Nc2ccccc2)nn1`, for which half-maximal inhibition in series [1] (IC50) required 23.1 µM. Moreover, in the series on MDA-MB-361 [2], the inhibition at 50 µM was 51%.

The compound `CC(=O)c1ccc(-c2cn(CCn3nc(-c4ccccc4)c4c(N)ncnc43)nn2)cc1` had a half-inhibitory concentration (IC50) in series [1] above 75 µM.

In the case of `Nc1ncnc2c1c(-c1ccccc1)nn2Cc1cn(CC(=O)Nc2ccc(Cl)cc2)nn1`, the IC50 in series [1] is above 75 µM.

`CCCCCCCCCCc1cn(CCn2nc(-c3ccccc3)c3c(N)ncnc32)nn1` registered a 50% inhibitory concentration (IC50) in series [1] above 75 µM.

As to `Nc1ncnc2c1c(-c1ccccc1)nn2Cc1cn(CC(=O)CCCO)nn1`, half-maximal inhibition in series [1] (IC50) was put at 9.1 µM.

`COc1ccc(-c2cn(CCn3nc(-c4ccccc4)c4c(N)ncnc43)nn2)cc1` had an IC50 in series [1] of 17.4 µM. Besides, the inhibition at 50 µM with HT-29 [6] worked out at 73%; in the series with SK-OV-3 [7], 58%.

As for `Nc1ncnc2c1c(-c1ccccc1)nn2Cc1cn(CC(=O)c2cccs2)nn1`, the IC50 in series [1] was above 75 µM.

`Cc1ccc(C(=O)Cn2cc(Cn3nc(-c4ccccc4)c4c(N)ncnc43)nn2)cc1` yielded an IC50 in series [1] above 75 µM.

`CCCCc1cn(CCn2nc(-c3ccccc3)c3c(N)ncnc32)nn1` had a half-inhibitory concentration (IC50) in series [1] above 75 µM.

For the compound `Nc1ncnc2c1c(-c1ccccc1)nn2Cc1cn(CC(=O)CCc2cccc3ccccc23)nn1`, in series [8], the inhibition is below 10%. Also, the inhibition at 50 µM in the series with SK-OV-3 [7] turned out to be 48%.

In series [8], `Nc1ncnc2c1c(-c1ccccc1)nn2CCn1cc(Cc2ccccc2)nn1` showed an inhibition below 10%.

In series [1], `CCCCCCCc1cn(CCn2nc(-c3ccccc3)c3c(N)ncnc32)nn1` displayed an IC50 above 75 µM.

As for `[N-]=[N+]=NCCn1nc(-c2ccccc2)c2c(N)ncnc21`, the 50% inhibitory concentration (IC50) in series [1] came to 6.2 µM.

Compound `Nc1ncnc2c1c(-c1ccccc1)nn2CCn1cc(CCCCl)nn1` gave an inhibition in series [8] below 10%. Moreover, the inhibition at 50 µM in the series on HT-29 [6] was 57%.
